The record followed here is ChEMBL document CHEMBL1221380, “Structure-activity relationships of mononuclear metal-thiosemicarbazone complexes endowed with potent antiplasmodial and antiamoebic activities” (Bioorg Med Chem, 2010).

The term IC50 denotes the concentration that inhibits the measured activity by half. High values mean a need for much substance, low ones inhibition by little substance.

One assay has as its system Plasmodium falciparum. Briefly: Antiplasmodial activity against Plasmodium falciparum W2 after 24 hrs by [3H]hypoxanthine incorporation assay. Format: functional, organism-based. In outline:
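Chloroquine-resistant, mefloquine-sensitive W2 clone grown in human O+ erythrocytes in RPMI 1640 with 10% human plasma; 1–2% parasitemia, 2.5% hematocrit. Five concentrations in 4% DMSO in hypoxanthine-free RPMI, 24 h. [3H]-hypoxanthine uptake vs untreated wells; IC50 from triplicates, mefloquine standard.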

The test system of a further assay is Entamoeba histolytica. Briefly: Antiamoebic activity against Entamoeba histolytica HM1:IMSS after 72 hrs by microplate method. Format: functional, organism-based. To be noted: HM-1:IMSS. The procedure, abridged:
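Trophozoites grown in TYI-S-33 medium; samples dissolved in DMSO then medium to 1 mg/mL, diluted to 0.1 mg/mL, twofold serial dilutions in plate; final DMSO ≤0.1%. 10^5 organisms/mL added, plate gassed with nitrogen 10 min, 37 °C for 72 h. OD at 490 nm; % inhibition vs log dose, linear regression for IC50. Triplicates, repeated thrice; metronidazole standard.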

Assay [1] is described as follows: Cytotoxicity against BALB/c mouse splenocyte by [3H]thymidine incorporation assay. Type of assay: cell-based. The procedure, abridged:
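Splenocytes (5 × 10^6 per well) in DMEM with 10% FCS and 50 µg/mL gentamycin; tested at 1.1, 3.3, 11, 33 and 100 µg/mL in triplicate with 3H-thymidine (1 µCi per well), 24 h, 37 °C, 5% CO2. Value is highest non-cytotoxic concentration, i.e. reducing incorporation by under 10% versus untreated.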
(In general: Uptake of a labelled nucleoside into DNA is a usual measure of proliferation.)

Assay [2] in a line: Inhibition of beta-hematin formation after 18 hrs by microtiter plate assay. Format: functional.

For `S=C(N/N=C/c1ccco1)N1CCCCCC1`, the IC50 came out at 35.8 µM in the assay on Plasmodium falciparum and 12.1 µM in the assay on Entamoeba histolytica. Also, in assay [1], the highest non-cytotoxic concentration was > 100 µg/mL.
In the same order, the values of `S=C(N/N=C/c1ccco1)NC1CCCCC1` are 20.3 µM, 10.1 µM and 33 µg/mL.
For `CC1CCN(C(=S)N/N=C/c2ccco2)CC1`, in that order: 36.2 µM, 8.02 µM and 100 µg/mL.
In the same order, the values of `CN(C(=S)N/N=C/c1ccco1)C1CCCCC1` are 21.8 µM, 9.07 µM and > 100 µg/mL.
With `CCN(CC)CCCC(C)Nc1ccnc2cc(Cl)ccc12.O=P(O)(O)O.O=P(O)(O)O` (centres undefined) [CHLOROQUINE PHOSPHATE], the IC50 in assay [2] was 1.3 µg/mL.
In the assay with Plasmodium falciparum, `OC(c1cc(C(F)(F)F)nc2c(C(F)(F)F)cccc12)C1CCCCN1` (centres undefined) [MEFLOQUINE] yielded an IC50 of 0.039 µM.
